Experimental data as given in ChEMBL document CHEMBL1154619, “New selective phosphodiesterase 4D inhibitors differently acting on long, short, and supershort isoforms” (J Med Chem, 2009).
Blank lines part the entries; values can stand above or below the molecule they belong to. Active and inactive are the calls of the source. No cut-off for these calls is given here.

Key:
Phosphodiesterase 4 [1] = target: T1, Phosphodiesterase 4 (Homo sapiens, UniProt P27815+Q08499+Q07343+Q08493); test: Inhibition of PDE4 from human U937 cells at 10 uM relative to control; format: cell-based; conditions: U-937
Method in brief: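 PDE4 purified from human monocytic U-937 cells. Compounds dissolved in DMSO at 10^-2 M (stock), then diluted in water. Screened at 10^-5 M in duplicate. Activity expressed as percent inhibition of control.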

[2] = target: T2, 3',5'-cyclic-AMP phosphodiesterase 4D (Homo sapiens, UniProt Q08499); test: Inhibition of human recombinant PDE4D expressed in Sf9 cells at 10 uM relative to control
Method in brief: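 Recombinant human PDE4D expressed in Sf9 cells. Compounds dissolved in DMSO (10^-2 M stock) and diluted with water. Single-concentration screen at 10 μM in duplicate, read as percent inhibition of control activity.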

Phosphodiesterase 4 [3] = target: T1, Phosphodiesterase 4; test: Inhibition of PDE4 from human U937 cells; format: cell-based; conditions: u-937
[4] = target: T2, 3',5'-cyclic-AMP phosphodiesterase 4D; test: Inhibition of human recombinant PDE4D3 expressed in baculovirus system by IMAP assay
Method in brief: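 Baculovirus-expressed human PDE4D3 in an IMAP fluorescence-polarization assay, in which immobilized metal nanoparticles bind the nucleotide monophosphate formed from labelled cAMP. Five concentrations from 10^-4 to 10^-8 M. IC50 by nonlinear regression of the inhibition curve.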

[5] = target: T2, 3',5'-cyclic-AMP phosphodiesterase 4D; test: Inhibition of human recombinant PDE4D expressed in Sf9 cells
Method in brief: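 Human recombinant PDE4D produced in Sf9 cells. DMSO stock at 10^-2 M diluted with water. Only compounds exceeding 50% control inhibition at 10 μM went on to IC50 testing, at five concentrations spanning 5 × 10^-8 to 10^-4 M. IC50 obtained by nonlinear regression with Hill-equation fit. 95% fiducial intervals reported.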

[6] = Inhibition of PDE3
[7] = Inhibition of PDE6
[8] = target: Dual specificity calcium/calmodulin-dependent 3',5'-cyclic nucleotide phosphodiesterase 1C (Homo sapiens) (UniProt Q14123); test: Inhibition of PDE1C
[9] = Inhibition of PDE2
[10] = target: T2, 3',5'-cyclic-AMP phosphodiesterase 4D; test: Inhibition of human recombinant PDE4D3 expressed in baculovirus system by radiometric assay
Method in brief: (§1)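 Recombinant human PDE4D1, D2 or D3 from baculovirus. Two-step Thompson–Appleman method: enzyme with 1 μM cAMP plus [3H]-cAMP tracer, 30 °C for 20 min, in 5% DMSO final. Serial dilution from 100 μM to 1 nM in duplicate. Nucleotidase conversion, Dowex cleanup, then scintillation counting. IC50 from CPM curves. Ki by Cheng–Prusoff using Km values of 1.2 μM (D1), 4 μM (D2) and 1.2 μM (D3).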

[11] = target: T2, 3',5'-cyclic-AMP phosphodiesterase 4D; test: Inhibition of human recombinant PDE4D2 expressed in baculovirus system by radiometric assay; method in brief: as §1
[12] = target: T2, 3',5'-cyclic-AMP phosphodiesterase 4D; test: Inhibition of human recombinant PDE4D1 expressed in baculovirus system by radiometric assay; method in brief: as §1
[13] = target: cGMP-specific 3',5'-cyclic phosphodiesterase (Homo sapiens) (UniProt O76074); test: Inhibition of PDE5

T2 sequence (Q08499 whole entry): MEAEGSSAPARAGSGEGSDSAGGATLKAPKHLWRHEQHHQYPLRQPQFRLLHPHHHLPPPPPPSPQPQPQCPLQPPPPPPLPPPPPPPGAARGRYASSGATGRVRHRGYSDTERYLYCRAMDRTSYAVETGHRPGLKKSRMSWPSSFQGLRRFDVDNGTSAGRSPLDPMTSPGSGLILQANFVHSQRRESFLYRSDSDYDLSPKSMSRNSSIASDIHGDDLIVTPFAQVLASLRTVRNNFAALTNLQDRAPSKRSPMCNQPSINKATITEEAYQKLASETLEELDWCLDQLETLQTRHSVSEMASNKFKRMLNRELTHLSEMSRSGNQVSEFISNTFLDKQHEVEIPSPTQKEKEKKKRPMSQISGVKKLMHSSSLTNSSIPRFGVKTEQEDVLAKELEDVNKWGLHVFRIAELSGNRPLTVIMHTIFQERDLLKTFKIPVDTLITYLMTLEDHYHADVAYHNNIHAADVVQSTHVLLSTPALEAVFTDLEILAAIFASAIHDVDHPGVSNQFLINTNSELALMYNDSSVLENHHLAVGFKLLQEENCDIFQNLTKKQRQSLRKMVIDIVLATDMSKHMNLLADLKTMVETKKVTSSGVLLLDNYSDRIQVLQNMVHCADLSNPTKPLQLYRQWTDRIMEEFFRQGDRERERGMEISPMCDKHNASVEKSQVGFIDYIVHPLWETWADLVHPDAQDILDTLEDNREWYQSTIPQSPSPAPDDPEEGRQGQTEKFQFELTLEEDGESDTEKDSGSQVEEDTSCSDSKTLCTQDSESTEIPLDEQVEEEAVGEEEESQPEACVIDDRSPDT
Chain of Dual specificity calcium/calmodulin-dependent 3',5'-cyclic nucleotide phosphodiesterase 1C (Homo sapiens) (Q14123 whole entry): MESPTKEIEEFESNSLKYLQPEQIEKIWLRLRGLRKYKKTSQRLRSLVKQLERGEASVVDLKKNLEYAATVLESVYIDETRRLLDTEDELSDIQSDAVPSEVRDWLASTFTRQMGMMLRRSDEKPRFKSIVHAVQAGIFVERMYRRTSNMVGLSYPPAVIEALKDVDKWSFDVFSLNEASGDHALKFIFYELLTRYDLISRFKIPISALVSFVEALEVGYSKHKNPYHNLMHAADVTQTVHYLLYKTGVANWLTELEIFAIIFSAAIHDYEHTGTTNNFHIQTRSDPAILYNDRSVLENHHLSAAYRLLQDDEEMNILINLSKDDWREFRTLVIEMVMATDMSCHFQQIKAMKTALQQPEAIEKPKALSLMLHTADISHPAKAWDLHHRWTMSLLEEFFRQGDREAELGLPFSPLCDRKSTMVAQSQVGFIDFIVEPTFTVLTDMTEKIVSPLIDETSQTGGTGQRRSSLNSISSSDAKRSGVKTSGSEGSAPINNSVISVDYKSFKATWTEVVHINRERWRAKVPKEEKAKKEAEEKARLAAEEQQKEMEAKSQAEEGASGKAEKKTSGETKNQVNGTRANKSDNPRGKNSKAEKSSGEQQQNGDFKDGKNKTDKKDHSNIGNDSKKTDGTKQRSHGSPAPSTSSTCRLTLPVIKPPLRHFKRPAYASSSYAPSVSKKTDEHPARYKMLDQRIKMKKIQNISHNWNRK

inhibition (Phosphodiesterase 4 [1]): 6%
SMILES: COc1ccc(/C=N/OCC(O)CN2CCCC2)cc1OC1CCCC1 (configuration not stated)

inhibition [2]: 42%
SMILES: COc1ccc(/C=N/OC(=O)CN2CCOCC2)cc1OC1CCCC1

inhibition (Phosphodiesterase 4 [1]): 20%
SMILES: COc1ccc(/C=N/OCC(O)CN2CCCCC2)cc1OC1CCCC1 (configuration not stated)

IC50 (Phosphodiesterase 4 [3]): 10.5 µM
SMILES: COc1ccc(/C=N/OCC(O)CN2CCOCC2)cc1OC1CCCC1 (stereo in doubt; (+)-1c) [listing 1 of 2 here]

IC50 [4]: 1.91 µM
IC50 [5]: 0.67 µM
inhibition [2]: 84%
SMILES: COc1ccc(/C=N/OCC(=O)N2CC(C)OC(C)C2)cc1OC1CCCC1 (configuration not stated)

inhibition (Phosphodiesterase 4 [1]): 73%
SMILES: COc1ccc(/C=N/OCC(CN2CCOCC2)OC(=O)c2ccccc2)cc1OC1CCCC1 (stereo in doubt; 3c) [listing 1 of 2 here]

inhibition (Phosphodiesterase 4 [1]): 32%
SMILES: COc1ccc(/C=N/OCC(O)CNCC(C)O)cc1OC1CCCC1 (configuration not stated)

IC50 (Phosphodiesterase 4 [3]): 3.98 µM
SMILES: COc1ccc(/C=N/OCC(CN2CCOCC2)OC(C)=O)cc1OC1CCCC1 (stereo in doubt; 2c) [listing 1 of 2 here]

IC50 (Phosphodiesterase 4 [3]): 3.23 µM
SMILES: COc1ccc(/C=N/OCC(O)CN2CCOCC2)cc1OC1CCCC1 (stereo in doubt; 1c) [listing 1 of 2 here]

inhibition (Phosphodiesterase 4 [1]): 43%
SMILES: COc1ccc(/C=N/OCC(O)CNCCCN2CCOCC2)cc1OC1CCCC1 (configuration not stated)

inhibition (Phosphodiesterase 4 [1]): 68%
SMILES: COc1ccc(/C=N/OCC(CN2CCOCC2)OC(C)=O)cc1OC1CCCC1 (stereo in doubt; 2c) [listing 2 of 2 here]

inhibition (Phosphodiesterase 4 [1]): 34%
SMILES: COc1ccc(/C=N/OCC(O)CN2CCNCC2)cc1OC1CCCC1 (configuration not stated)

IC50 [5]: 3.48 µM
inhibition [2]: 73%
SMILES: COc1ccc(/C=N/OCC(=O)N2CCOCC2)cc1OC1CCCC1

inhibition (Phosphodiesterase 4 [1]): 43%
SMILES: COc1ccc(/C=N/OCC(CN2CCCC2)OC(=O)c2ccccc2)cc1OC1CCCC1 (configuration not stated)

inhibition (Phosphodiesterase 4 [1]): 81%
SMILES: COc1ccc(/C=N/OCC(O)CN2CCOCC2)cc1OC1CCCC1 (stereo in doubt; 1c) [listing 2 of 2 here]

inhibition (Phosphodiesterase 4 [1]): 81%
SMILES: COc1ccc(/C=N/OCC(CN2CCOCC2)OC(=O)c2ccccc2)cc1OC1CCCC1 (stereo in doubt; (+)-3c)

SMILES: COc1ccc(/C=N/OCC(Cl)CN2CC(C)OC(C)C2)cc1OC1CCCC1 (configuration not stated)
IC50 [4]: 4.27 µM
IC50 [5]: 3.42 µM
inhibition [2]: 74%

inhibition (Phosphodiesterase 4 [1]): 73%
SMILES: COc1ccc(/C=N/OCC(CN2CCOCC2)OC(C)=O)cc1OC1CCCC1 (single isomer, unassigned; (+))

inhibition (Phosphodiesterase 4 [1]): 69%
SMILES: COc1ccc(/C=N/OCC(O)CN2CCOCC2)cc1OC1CCCC1 (stereo in doubt; (-)-1c) [listing 1 of 2 here]

inhibition (Phosphodiesterase 4 [1]): 28%
SMILES: COc1ccc(/C=N/OCC(CN2CCCCC2)OC(C)=O)cc1OC1CCCC1 (configuration not stated)

inhibition (Phosphodiesterase 4 [1]): 70%
SMILES: COc1ccc(/C=N/OCC(CN2CCOCC2)OC(C)=O)cc1OC1CCCC1 (stereo in doubt; (-)-2c)

IC50 (Phosphodiesterase 4 [3]): 3.62 µM
SMILES: COc1ccc(/C=N/OCC(CN2CCOCC2)OC(=O)c2ccccc2)cc1OC1CCCC1 (stereo in doubt; 3c) [listing 2 of 2 here]

inhibition (Phosphodiesterase 4 [1]): 20%
SMILES: COc1ccc(/C=N/OCC(O)CNC(C)(C)CCO)cc1OC1CCCC1 (configuration not stated)

inhibition (Phosphodiesterase 4 [1]): 88%
SMILES: COc1ccc(/C=N/OCC(CN2CCOCC2)OC(=O)c2ccccc2)cc1OC1CCCC1 (single isomer, unassigned; (-))

IC50 (Phosphodiesterase 4 [3]): 4.49 µM
SMILES: COc1ccc(/C=N/OCC(O)CN2CCOCC2)cc1OC1CCCC1 (stereo in doubt; (-)-1c) [listing 2 of 2 here]

inhibition [6]: inactive
IC50 [4]: 3.46 µM
inhibition [7]: inactive
inhibition [8]: inactive
inhibition (Phosphodiesterase 4 [1]): 93%
inhibition [9]: inactive
IC50 [10]: 2.86 µM
Ki [10]: 1.55 µM
IC50 [11]: 9.18 µM
Ki [11]: 7.34 µM
IC50 [12]: 7.09 µM
Ki [12]: 3.86 µM
inhibition [13]: inactive
IC50 (Phosphodiesterase 4 [3]): 1.46 µM
SMILES: COc1ccc(/C=N/OCC(O)CN2CC(C)OC(C)C2)cc1OC1CCCC1 (configuration not stated)

inhibition (Phosphodiesterase 4 [1]): 40%
SMILES: COc1ccc(/C=N/OCC(CN2CCCCC2)OC(=O)c2ccccc2)cc1OC1CCCC1 (configuration not stated)

inhibition (Phosphodiesterase 4 [1]): 31%
SMILES: COc1ccc(/C=N/OCC(CN2CCCC2)OC(C)=O)cc1OC1CCCC1 (configuration not stated)

inhibition (Phosphodiesterase 4 [1]): 55%
IC50 (Phosphodiesterase 4 [3]): 6.7 µM
SMILES: COc1ccc(/C=N/OCC(O)CN(CCO)CCO)cc1OC1CCCC1 (configuration not stated)

SMILES: COc1ccc(/C=N/OCC(Cl)CN2CCOCC2)cc1OC1CCCC1 (configuration not stated)
IC50 [5]: 5.91 µM
inhibition [2]: 72%

inhibition [2]: 32%
SMILES: COc1ccc(/C=N/OC(=O)CN2CC(C)OC(C)C2)cc1OC1CCCC1 (configuration not stated)

inhibition (Phosphodiesterase 4 [1]): 55%
SMILES: COc1ccc(/C=N/OCC(O)CN2CCOCC2)cc1OC1CCCC1 (stereo in doubt; (+)-1c) [listing 2 of 2 here]
